The source made the active and inactive calls.
Assays:
MEF [1] = experiment: Inhibition of TGF-beta induced p38 MAPK phosphorylation level in TAK1 deficient mouse MEF cells at low concentration incubated for 1 hr followed by TGF-beta stimulation by Western blot analysis; assay type: functional, cell-based
Procedure, shortened: (§1)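 TAK1-null MEFs grown in DMEM with 10% FBS, 2 mM L-glutamine and penicillin/streptomycin at 37 °C under 5% CO2. Inhibitors added 1 h before TGFβ (50 pM, 45 min). Cells lysed in ice-cold buffer with phosphatase and protease inhibitors, extracts cleared at 16000g, then p38 and SMAD2 phosphorylation assessed by Western blot.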

MEF [2] = experiment: Inhibition of TGFbeta induced SMAD2 phosphorylation level in TAK1 deficient mouse MEF cells at low concentration incubated for 1 hr followed by TGFbeta stimulation by Western blot analysis
MEF [3] = experiment: Inhibition of IL-1 induced p38 MAPK phosphorylation level in TAK1 deficient mouse MEF cells at low concentration incubated for 1 hr followed by IL-1 stimulation by Western blot analysis; assay type: functional, cell-based
Procedure, shortened: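 WT and TAK1-null MEFs were grown in DMEM with 10% FBS, then held in 0.1% FBS for 16 h. Cells were pretreated with inhibitor for 1 h, then stimulated with mouse IL-1α (5 ng/mL, 10 min). Cells were lysed in ice-cold buffer, and extracts were cleared at 16000g and analysed by Western blot.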

MEF [4] = experiment: Inhibition of TGF-beta induced SMAD2 phosphorylation level in TAK1 deficient mouse MEF cells at low concentration incubated for 1 hr followed by TGF-beta stimulation by Western blot analysis; assay type: functional, cell-based; procedure, shortened: as §1

Measured: inhibition

COc1cc(O)c2c(c1)/C=C/C[C@H](O)[C@H](O)C(=O)/C=C\C[C@H](C)OC2=O
active: all assays above
